# Experimental data reported in ChEMBL document CHEMBL1123603, “Synthesis of angiotensin II antagonists with variations in position 5” (J Med Chem, 1987).
# Square brackets hold non-standard residues; d marks the D form. Peptide text beside a SMILES is read from it. * marks the point of attachment. Gly(cPent) = N[C@H](C(=O)O)C1CCCC1; Chg = N[C@H](C(=O)O)C1CCCCC1; Lac = C[C@H](O)C(=O)O; Glycolyl = O=C(CO)*; Sar = CNCC(=O)O
# What was measured:
# Rattus norvegicus [1] = assay: Tested in vivo on the angiotensin II induced rise of blood pressure after intravenous administration of 1.25 ug/kg in conscious rats; type: functional
# In short: (§1)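 Conscious, free-moving rats, carotid artery linked to a pressure transducer 24 h after surgery. One analogue per rat, in 0.9% NaCl with 5 g/L BSA, given as a 10-s iv bolus into the jugular vein. Doses 1.25–20 μg/kg in random order, one every 20 min. Maximal blood pressure rise recorded; 6 rats; ANOVA with Dunnett's test.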
# Rattus norvegicus [2] = assay: Tested in vivo on the angiotensin II induced rise of blood pressure after intravenous administration of 10 ug/kg in conscious rats; type: functional; in short: as §1
# Rattus norvegicus [3] = assay: Tested in vivo on the angiotensin II induced rise of blood pressure after intravenous administration of 2.5 ug/kg in conscious rats; type: functional; in short: as §1
# Rattus norvegicus [4] = assay: Tested in vivo on the angiotensin II induced rise of blood pressure after intravenous administration of 20 ug/kg in conscious rats; type: functional; in short: as §1
# Rattus norvegicus [5] = assay: Tested in vivo on the angiotensin II induced rise of blood pressure after intravenous administration of 5 ug/kg in conscious rats; type: functional; in short: as §1
# Angiotensin II receptor = target: T1, Angiotensin II receptor (Rattus norvegicus, UniProt P29089+P25095+P35351); assay: Antagonistic effect against Angiotensin II receptor in zona glomerulosa; type: functional
# T1 sequence (P29089 whole entry): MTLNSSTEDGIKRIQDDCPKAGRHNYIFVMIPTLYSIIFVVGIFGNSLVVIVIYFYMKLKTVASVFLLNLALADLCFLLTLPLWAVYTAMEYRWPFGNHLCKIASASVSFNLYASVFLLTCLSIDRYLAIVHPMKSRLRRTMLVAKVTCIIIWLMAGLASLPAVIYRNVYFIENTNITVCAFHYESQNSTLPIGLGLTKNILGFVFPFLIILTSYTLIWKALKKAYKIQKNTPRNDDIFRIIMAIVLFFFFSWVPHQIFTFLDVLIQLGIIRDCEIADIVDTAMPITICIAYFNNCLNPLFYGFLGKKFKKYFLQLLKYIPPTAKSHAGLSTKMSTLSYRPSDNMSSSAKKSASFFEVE
# T1 sequence (P25095 whole entry): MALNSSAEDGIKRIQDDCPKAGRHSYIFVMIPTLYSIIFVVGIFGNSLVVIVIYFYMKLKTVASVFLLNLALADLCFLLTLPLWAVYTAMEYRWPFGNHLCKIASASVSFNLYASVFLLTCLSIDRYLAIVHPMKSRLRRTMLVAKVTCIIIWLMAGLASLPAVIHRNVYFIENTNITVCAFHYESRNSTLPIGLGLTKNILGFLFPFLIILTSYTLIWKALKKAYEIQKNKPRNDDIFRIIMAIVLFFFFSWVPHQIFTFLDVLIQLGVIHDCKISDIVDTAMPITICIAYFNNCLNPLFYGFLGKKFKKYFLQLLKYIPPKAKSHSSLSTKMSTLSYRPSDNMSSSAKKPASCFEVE
# T1 sequence (P35351 whole entry): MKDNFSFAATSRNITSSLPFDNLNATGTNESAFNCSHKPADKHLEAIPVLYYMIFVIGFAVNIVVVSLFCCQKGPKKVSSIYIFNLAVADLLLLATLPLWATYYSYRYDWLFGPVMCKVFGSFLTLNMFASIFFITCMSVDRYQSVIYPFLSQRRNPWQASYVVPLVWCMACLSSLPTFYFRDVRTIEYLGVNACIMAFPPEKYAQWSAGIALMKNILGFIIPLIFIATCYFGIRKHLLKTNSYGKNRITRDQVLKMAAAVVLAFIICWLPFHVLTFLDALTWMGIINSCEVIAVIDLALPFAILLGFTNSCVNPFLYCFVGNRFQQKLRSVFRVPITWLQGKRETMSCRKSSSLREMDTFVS
# In short: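 Dispersed zona glomerulosa cells from male CFY rats, 250–300 g. Capsules digested with collagenase 2 mg/mL and DNase 0.1 mg/mL, 2 × 25 min at 37 °C. Cells 3.0–3.5 × 10⁶/mL in Krebs–Ringer glucose buffer, 5 g/L albumin. Antagonists 2 × 10⁻¹²–2 × 10⁻⁶ M, alone or with 2 × 10⁻⁸ M AII, duplicate or triplicate. Aldosterone by RIA after CHCl3 extraction; pA2 values.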
# [6] = target: Angiotensin II receptor (Oryctolagus cuniculus); assay: Antagonistic effect against Angiotensin II receptor in rabbit aortic strip
Structure (SMILES),pA2 (Angiotensin II receptor),pA2 [6],Blood pressure (Rattus norvegicus [1]),Blood pressure (Rattus norvegicus [2]),Blood pressure (Rattus norvegicus [3]),Blood pressure (Rattus norvegicus [4]),Blood pressure (Rattus norvegicus [5])
CNCC(=O)N[C@@H](CCCNC(=N)N)C(=O)N[C@H](C(=O)N[C@@H](Cc1ccc(O)cc1)C(=O)N[C@H](C(=O)N[C@@H](Cc1cnc[nH]1)C(=O)N1CCC[C@H]1C(=O)N[C@@H](C)C(=O)O)C(C)C)C(C)C [SARALASIN],,,7.9 mmHg,15 mmHg,9.3 mmHg,20 mmHg,12.1 mmHg
CC[C@H](C)[C@H](NC(=O)[C@H](Cc1ccc(O)cc1)NC(=O)[C@@H](NC(=O)[C@H](CCCN=C(N)N)NC(=O)[C@H](C)O)C(C)C)C(=O)N[C@@H](Cc1c[nH]cn1)C(=O)N1CCC[C@H]1C(=O)O[C@@H](C)C(=O)O,7.999,9.5,4.2 mmHg,10 mmHg,5.8 mmHg,16.7 mmHg,11.7 mmHg
CC(C)[C@H](NC(=O)[C@H](CCCN=C(N)N)NC(=O)CO)C(=O)N[C@@H](Cc1ccc(O)cc1)C(=O)N[C@H](C(=O)N[C@@H](Cc1c[nH]cn1)C(=O)N1CCC[C@H]1C(=O)O[C@@H](C)C(=O)O)C1CCCCC1 (Glycolyl-RVY[Chg]HP[Lac]-OH),8.614,9.53,6.7 mmHg,14.1 mmHg,7.5 mmHg,15.8 mmHg,17.5 mmHg
CC(C)[C@H](NC(=O)[C@H](CCCN=C(N)N)NC(=O)[C@H](C)O)C(=O)N[C@@H](Cc1ccc(O)cc1)C(=O)N[C@H](C(=O)N[C@@H](Cc1c[nH]cn1)C(=O)N1CCC[C@H]1C(=O)O[C@@H](C)C(=O)O)C1CCCC1 (H-[Lac]RVY[Gly(cPent)]HP[Lac]-OH),8.392,8.52,5.8 mmHg,10 mmHg,5 mmHg,15 mmHg,5 mmHg

# More lines, main results first:
pA2 (Angiotensin II receptor),pA2 [6],Structure (SMILES),Blood pressure (Rattus norvegicus [1]),Blood pressure (Rattus norvegicus [2]),Blood pressure (Rattus norvegicus [3]),Blood pressure (Rattus norvegicus [4]),Blood pressure (Rattus norvegicus [5])
9.649,11.09,CNCC(=O)N[C@@H](CCCN=C(N)N)C(=O)N[C@H](C(=O)N[C@@H](Cc1ccc(O)cc1)C(=O)N[C@H](C(=O)N[C@@H](Cc1c[nH]cn1)C(=O)N1CCC[C@H]1C(=O)O[C@@H](C)C(=O)O)C1CCCC1)C(C)C (H-[Sar]RVY[Gly(cPent)]HP[Lac]-OH),5 mmHg,11.7 mmHg,10 mmHg,11.7 mmHg,9.2 mmHg
9.933,9.42,CNCC(=O)N[C@@H](CCCN=C(N)N)C(=O)N[C@H](C(=O)N[C@@H](Cc1ccc(O)cc1)C(=O)N[C@H](C(=O)N[C@@H](Cc1c[nH]cn1)C(=O)N1CCC[C@H]1C(=O)N[C@@H](C)C(=O)O)C1CCCC1)C(C)C,5.8 mmHg,17.5 mmHg,10 mmHg,14.2 mmHg,10 mmHg
10.39,11.29,CNCC(=O)N[C@@H](CCCN=C(N)N)C(=O)N[C@H](C(=O)N[C@@H](Cc1ccc(O)cc1)C(=O)N[C@H](C(=O)N[C@@H](Cc1c[nH]cn1)C(=O)N1CCC[C@H]1C(=O)O[C@@H](C)C(=O)O)C1CCCCC1)C(C)C (H-[Sar]RVY[Chg]HP[Lac]-OH),3.6 mmHg,8.6 mmHg,5.7 mmHg,8.3 mmHg,12.1 mmHg
9.981,11.18,CNCC(=O)N[C@@H](CCCN=C(N)N)C(=O)N[C@H](C(=O)N[C@@H](Cc1ccc(O)cc1)C(=O)N[C@H](C(=O)N[C@@H](Cc1c[nH]cn1)C(=O)N1CCC[C@H]1C(=O)N[C@@H](C)C(=O)O)C1CCCCC1)C(C)C,10.29 mmHg,16.4 mmHg,17.9 mmHg,,16.9 mmHg
